Measured values from different studies.
Effect on: enzyme activity
CYP2C8: Cytochrome P450 2C8 (CYP2C8, Homo sapiens, UniProt P10632)
CYP2C9: Cytochrome P450 2C9 (CYP2C9, Homo sapiens, UniProt P11712)

Structure (SMILES)	target	test	test system	conditions	endpoint	result
CCc1nc2c(C)cc(N3CCN(CC(=O)N4CC(O)C4)CC3)cn2c1N(C)c1nc(-c2ccc(F)cc2)c(C#N)s1	CYP2C8	inhibitor			kinact	0.000588 s⁻¹
O=C(Nc1c2c(cc3c1CCC3)CCC2)NS(=O)(=O)/C=C/c1nccs1	CYP2C8	inhibitor	human, liver microsomes	2 µM, pH 7.4	inhibition	59.1%
CC1(CO)C(O[C@@H]2O[C@H](C(=O)O)[C@@H](O)[C@H](O)[C@H]2O)CC[C@@]2(C)C1CC[C@]1(C)C2CC=C2[C@H]3CC(C)(C)[C@H](O)[C@@H](O)[C@]3(CO)[C@H](O)C[C@]21C (stereo partly drawn)	CYP2C8	inhibitor, mass spectrometry	human, liver microsomes		IC50	> 90 mg/L
CCc1cc(/C(C)=N/OCc2ccc(C3CCCCC3)c(C(F)(F)F)c2)ccc1CN1CC(C(=O)O)C1	CYP2C8	inhibitor	human, liver microsomes	200 µM, 20 min	inhibition	17%
CCN(Cc1cnc2nc(N)nc(N)c2n1)c1ccc(C(=O)N2CCC(C(=O)OC)CC2)cc1	CYP2C9	inhibitor, luciferase		10 µM	inhibition	-2.93%
CON=C(N)c1ccc(-c2ccc(-c3ccc(C(N)=NOC)cc3)o2)cc1	CYP2C8	substrate			Km	2.6 µM
Cc1cccc(F)c1N1CCC(N2Cc3cn(CC(C)(F)F)nc3N(Cc3ccccc3C(F)(F)F)C2=O)CC1	CYP2C8	inhibitor	human, liver microsomes		Ki	7 µM
Cc1nc2c([nH]1)c(=O)n(C)c(=O)n2Cc1ccco1	CYP2C9	inhibitor	human, liver microsomes	40 µM	inhibition	7%
Nc1nc(N)c2nc(C(=O)NCc3cccc(C(F)(F)F)c3)cnc2n1	CYP2C9	inhibitor, luciferase		10 µM	inhibition	-17.1%
